Laboratory results as given in ChEMBL document CHEMBL2176901, “Pyrrolo[3,4-h]quinolinones a new class of photochemotherapeutic agents” (Bioorg Med Chem, 2011).

Key:
Type in all cases: functional, cell-based
HL-60 [1] = experiment: Phototoxicity in 2.5 J/cm'2 UV-A irradiated human HL60 cells after 72 hrs by MTT assay; conditions: HL-60, light or radiation study
How it was run: (§1)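 HL-60 and Jurkat (8×10³/well, RPMI-1640) and MCF-7, LoVo, NCTC-2544 (5×10³/well; DMEM or Ham's F12) preincubated 18 h at 37 °C, 5% CO₂. Compound in DMSO diluted in HBSS pH 7.2, 30 min at 37 °C, then UV-A at 2.5 or 3.75 J/cm². Medium replaced, 72 h incubation, MTT read-out. IC50 as mean ± SEM of three experiments.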

LoVo [2] = experiment: Phototoxicity in 3.75 J/cm'2 UV-A irradiated human LoVo cells after 72 hrs by MTT assay; conditions: light or radiation study
How it was run: (§2)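 Seeded at 5 × 10³ cells/well with 10% FBS: MCF-7 and NCTC-2544 in DMEM, LoVo in Ham's F12. Pre-incubated 18 h at 37 °C, 5% CO2. Compound (DMSO stock diluted in HBSS pH 7.2) was applied for 30 min at 37 °C, then UV-A irradiation (mainly 365 nm, 4.0 mW/cm²). Medium was restored for 72 h before MTT. IC50 is the mean ± SEM of three experiences.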

[3] = Phototoxicity in 2.5 J/cm'2 UV-A irradiated human NCTC-2544 cells after 72 hrs by MTT assay; conditions: NCTC-2544, light or radiation study; how it was run: as §1
Jurkat [4] = experiment: Phototoxicity in 2.5 J/cm'2 UV-A irradiated human Jurkat cells after 72 hrs by MTT assay; conditions: light or radiation study; how it was run: as §1
MCF7 [5] = experiment: Phototoxicity in 2.5 J/cm'2 UV-A irradiated human MCF7 cells after 72 hrs by MTT assay; conditions: MCF7, light or radiation study; how it was run: as §1
HL-60 [6] = experiment: Phototoxicity in 3.75 J/cm'2 UV-A irradiated human HL60 cells after 72 hrs by MTT assay; conditions: HL-60, light or radiation study; how it was run: as §1
[7] = Phototoxicity in 3.75 J/cm'2 UV-A irradiated human NCTC-2544 cells after 72 hrs by MTT assay; conditions: NCTC-2544, light or radiation study; how it was run: as §2
MCF7 [8] = experiment: Phototoxicity in 3.75 J/cm'2 UV-A irradiated human MCF7 cells after 72 hrs by MTT assay; conditions: MCF7, light or radiation study; how it was run: as §2
LoVo [9] = experiment: Phototoxicity in 2.5 J/cm'2 UV-A irradiated human LoVo cells after 72 hrs by MTT assay; conditions: light or radiation study; how it was run: as §1
Jurkat [10] = experiment: Phototoxicity in 3.75 J/cm'2 UV-A irradiated human Jurkat cells after 72 hrs by MTT assay; conditions: light or radiation study
How it was run: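 Jurkat cells (8 × 10³/well) in RPMI-1640 with 10% FBS, held 18 h at 37 °C, 5% CO2. Compound stock in DMSO was diluted in HBSS pH 7.2 and added for 30 min at 37 °C. Cells were UV-A irradiated (lamp mainly 365 nm, 4.0 mW/cm²), then returned to medium for 72 h. MTT readout. IC50 is the mean ± SEM of three experiences.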

For `Cn1cc2c(c1)-c1[nH]c(=O)c(S(=O)(=O)c3ccccc3)cc1CC2`, the IC50 (HL-60 [1]) was > 20 µM, the IC50 (LoVo [2]) was > 20 µM and the IC50 [3] was > 20 µM. The IC50 (Jurkat [4]) was > 20 µM, the IC50 (MCF7 [5]) was > 20 µM and the IC50 (HL-60 [6]) was 5.6 µM. The IC50 [7] was > 20 µM, the IC50 (MCF7 [8]) was > 20 µM and the IC50 (LoVo [9]) was > 20 µM. The IC50 (Jurkat [10]) was > 20 µM.
With `O=c1[nH]c2c(cc1S(=O)(=O)c1ccccc1)CCc1cn(Cc3ccccc3)cc1-2` the IC50 (HL-60 [1]) was > 20 µM, the IC50 (LoVo [2]) was > 20 µM and the IC50 [3] was > 20 µM. For the same molecule, the IC50 (Jurkat [4]) was > 20 µM, the IC50 (MCF7 [5]) was > 20 µM and the IC50 (HL-60 [6]) was 14.5 µM. For the same molecule, the IC50 [7] was > 20 µM, the IC50 (MCF7 [8]) was > 20 µM and the IC50 (LoVo [9]) was > 20 µM. The IC50 (Jurkat [10]) was > 20 µM.
With `Cc1c2c(c(C(=O)O)n1C)CCc1cc(S(=O)(=O)c3ccccc3)c(=O)[nH]c1-2` the IC50 (HL-60 [1]) was > 20 µM, the IC50 (LoVo [2]) was > 20 µM and the IC50 [3] was > 20 µM. The IC50 (Jurkat [4]) was > 20 µM, the IC50 (MCF7 [5]) was > 20 µM and the IC50 (HL-60 [6]) was > 20 µM. The IC50 [7] was > 20 µM, the IC50 (MCF7 [8]) was > 20 µM and the IC50 (LoVo [9]) was > 20 µM. For the same molecule, the IC50 (Jurkat [10]) was > 20 µM.
In the case of `O=c1ccc2ccc3occc3c2o1` [ANGELICIN], the IC50 (LoVo [2]) is reported as 1.1 µM, the IC50 [3] is reported as 4.2 µM and the IC50 [7] is reported as 0.9 µM. It also gave an IC50 (LoVo [9]) of 4 µM.
In the case of `CCOC(=O)c1[nH]c(C)c2c1CCc1cc(S(=O)(=O)c3ccccc3)c(=O)[nH]c1-2`, the IC50 (HL-60 [1]) is reported as 13.7 µM, the IC50 (LoVo [2]) is reported as 13.6 µM and the IC50 [3] is reported as > 20 µM. For the same molecule, the IC50 (Jurkat [4]) was 18 µM, the IC50 (MCF7 [5]) was > 20 µM and the IC50 (HL-60 [6]) was 9.1 µM. For the same molecule, the IC50 [7] was 15 µM, the IC50 (MCF7 [8]) was > 20 µM and the IC50 (LoVo [9]) was 17.5 µM. For the same molecule, the IC50 (Jurkat [10]) was 10 µM.
For `O=c1[nH]c2c(cc1S(=O)(=O)c1ccccc1)CCc1cn(-c3ccccc3)cc1-2`, the IC50 (HL-60 [1]) was 12.2 µM, the IC50 (LoVo [2]) was > 20 µM and the IC50 [3] was > 20 µM. The IC50 (Jurkat [4]) was > 20 µM, the IC50 (MCF7 [5]) was > 20 µM and the IC50 (HL-60 [6]) was 8 µM. The IC50 [7] was > 20 µM, the IC50 (MCF7 [8]) was > 20 µM and the IC50 (LoVo [9]) was > 20 µM. The IC50 (Jurkat [10]) was 7.4 µM.
In the case of `Cc1c2c(cn1C)CCc1cc(S(=O)(=O)c3ccccc3)c(=O)[nH]c1-2`, the IC50 (HL-60 [1]) is reported as > 20 µM, the IC50 (LoVo [2]) is reported as > 20 µM and the IC50 [3] is reported as > 20 µM. For the same molecule, the IC50 (Jurkat [4]) was > 20 µM, the IC50 (MCF7 [5]) was > 20 µM and the IC50 (HL-60 [6]) was > 20 µM. The IC50 [7] was > 20 µM, the IC50 (MCF7 [8]) was > 20 µM and the IC50 (LoVo [9]) was > 20 µM. The IC50 (Jurkat [10]) was > 20 µM.
With `Cn1c2c(cc(S(=O)(=O)c3ccccc3)c1=O)CCc1cn(Cc3ccccc3)cc1-2` the IC50 (HL-60 [1]) was 4.4 µM, the IC50 (LoVo [2]) was 2.8 µM and the IC50 [3] was 8.2 µM. For the same molecule, the IC50 (Jurkat [4]) was 3.6 µM, the IC50 (MCF7 [5]) was 6.6 µM and the IC50 (HL-60 [6]) was 2.8 µM. The IC50 [7] was 5.8 µM, the IC50 (MCF7 [8]) was 3.7 µM and the IC50 (LoVo [9]) was 3.9 µM. It also gave an IC50 (Jurkat [10]) of 2.5 µM.
`COc1nc2c(cc1S(=O)(=O)c1ccccc1)CCc1cn(Cc3ccccc3)cc1-2` showed an IC50 (HL-60 [1]) of 8.3 µM, an IC50 (LoVo [2]) of 8.7 µM and an IC50 [3] of 15.3 µM. The IC50 (Jurkat [4]) was 8.5 µM, the IC50 (MCF7 [5]) was 10 µM and the IC50 (HL-60 [6]) was 7.3 µM. The IC50 [7] was 9.6 µM, the IC50 (MCF7 [8]) was 7.5 µM and the IC50 (LoVo [9]) was 9.9 µM. The IC50 (Jurkat [10]) was 6.3 µM.
In the case of `CCOC(=O)c1c2c(c(C)n1Cc1ccccc1)-c1c(cc(S(=O)(=O)c3ccccc3)c(=O)n1C)CC2`, the IC50 (HL-60 [1]) is reported as 5.4 µM, the IC50 (LoVo [2]) is reported as 8.7 µM and the IC50 [3] is reported as > 20 µM. The IC50 (Jurkat [4]) was 2.9 µM, the IC50 (MCF7 [5]) was > 20 µM and the IC50 (HL-60 [6]) was 2.6 µM. For the same molecule, the IC50 [7] was 14.3 µM, the IC50 (MCF7 [8]) was 14.4 µM and the IC50 (LoVo [9]) was 12.1 µM. The IC50 (Jurkat [10]) was 1.3 µM.
With `Cc1[nH]c(C(=O)O)c2c1-c1[nH]c(=O)c(S(=O)(=O)c3ccccc3)cc1CC2` the IC50 (HL-60 [1]) was > 20 µM, the IC50 (LoVo [2]) was > 20 µM and the IC50 [3] was > 20 µM. The IC50 (Jurkat [4]) was > 20 µM, the IC50 (MCF7 [5]) was > 20 µM and the IC50 (HL-60 [6]) was > 20 µM. The IC50 [7] was > 20 µM, the IC50 (MCF7 [8]) was > 20 µM and the IC50 (LoVo [9]) was > 20 µM. The IC50 (Jurkat [10]) was > 20 µM.
`CCOC(=O)c1c2c(c(C)n1C)-c1[nH]c(=O)c(S(=O)(=O)c3ccccc3)cc1CC2` showed an IC50 (HL-60 [1]) of 3.6 µM, an IC50 (LoVo [2]) of 4 µM and an IC50 [3] of 10.1 µM. The IC50 (Jurkat [4]) was 2 µM, the IC50 (MCF7 [5]) was 10 µM and the IC50 (HL-60 [6]) was 1.8 µM. For the same molecule, the IC50 [7] was 6.2 µM, the IC50 (MCF7 [8]) was 5.1 µM and the IC50 (LoVo [9]) was 7.9 µM. It also gave an IC50 (Jurkat [10]) of 1.4 µM.
For `Cn1cc2c(c1)-c1c(cc(S(=O)(=O)c3ccccc3)c(=O)n1C)CC2`, the IC50 (HL-60 [1]) was > 20 µM, the IC50 (LoVo [2]) was > 20 µM and the IC50 [3] was > 20 µM. The IC50 (Jurkat [4]) was > 20 µM, the IC50 (MCF7 [5]) was > 20 µM and the IC50 (HL-60 [6]) was > 20 µM. The IC50 [7] was > 20 µM, the IC50 (MCF7 [8]) was > 20 µM and the IC50 (LoVo [9]) was > 20 µM. The IC50 (Jurkat [10]) was > 20 µM.
In the case of `CCOC(=O)c1[nH]c(C)c2c1CCc1cc(S(=O)(=O)c3ccccc3)c(=O)n(C)c1-2`, the IC50 (HL-60 [1]) is reported as > 20 µM, the IC50 (LoVo [2]) is reported as 13.2 µM and the IC50 [3] is reported as > 20 µM. The IC50 (Jurkat [4]) was > 20 µM, the IC50 (MCF7 [5]) was > 20 µM and the IC50 (HL-60 [6]) was 5.8 µM. For the same molecule, the IC50 [7] was > 20 µM, the IC50 (MCF7 [8]) was > 20 µM and the IC50 (LoVo [9]) was > 20 µM. For the same molecule, the IC50 (Jurkat [10]) was 12.5 µM.
In the case of `Cc1c2c(c(C(=O)O)n1Cc1ccccc1)CCc1cc(S(=O)(=O)c3ccccc3)c(=O)[nH]c1-2`, the IC50 (HL-60 [1]) is reported as > 20 µM, the IC50 (LoVo [2]) is reported as > 20 µM and the IC50 [3] is reported as > 20 µM. The IC50 (Jurkat [4]) was > 20 µM, the IC50 (MCF7 [5]) was > 20 µM and the IC50 (HL-60 [6]) was > 20 µM. The IC50 [7] was > 20 µM, the IC50 (MCF7 [8]) was > 20 µM and the IC50 (LoVo [9]) was > 20 µM. For the same molecule, the IC50 (Jurkat [10]) was > 20 µM.
With `Cn1c2c(cc(S(=O)(=O)c3ccccc3)c1=O)CCc1cn(-c3ccccc3)cc1-2` the IC50 (HL-60 [1]) was > 20 µM, the IC50 (LoVo [2]) was > 20 µM and the IC50 [3] was > 20 µM. For the same molecule, the IC50 (Jurkat [4]) was > 20 µM, the IC50 (MCF7 [5]) was > 20 µM and the IC50 (HL-60 [6]) was > 20 µM. For the same molecule, the IC50 [7] was > 20 µM, the IC50 (MCF7 [8]) was > 20 µM and the IC50 (LoVo [9]) was > 20 µM. For the same molecule, the IC50 (Jurkat [10]) was > 20 µM.
